Laboratory results as given in ChEMBL document CHEMBL1221237, “Synthesis of N-aryl-3-(indol-3-yl)propanamides and their immunosuppressive activities” (Bioorg Med Chem Lett, 2010).
Values belong to the compound of their own block, whether it stands above or below them. The source made the active and inactive calls. The calls are words filed in the database; no cut-off is given here.

How the values were obtained:
[1] = (§1) Immunosuppressive activity in C57BL/6 mouse splenocytes assessed as inhibition of concanavalin A-induced cell proliferation at 90 uM after 72 hrs by MTT assay; assay type: functional; conditions: C57BL/6, Splenocyte
Summary of the method: (§2)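 Splenocytes pooled from two spleens of 8-week-old female C57BL/6 mice, red cells lysed with 20 mM Tris-HCl/140 mM NH4Cl, seeded 1.5×10^5/well. Stimulated with 1 μg/mL ConA, compounds diluted from DMSO into RPMI with 10% FCS and 50 μM mercaptoethanol. 72 h at 37 °C, 5% CO2. MTT 4 h, OD 570 nm, sextuplicate. Inhibition = (control OD − treated OD)/control OD × 100.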

[2] = Inhibition of recombinant ERK after 1 hr
Summary of the method: (§3)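 Recombinant kinase with substrate and 10 μM ATP, 1 h incubation. Compound at 10 final concentrations, 3.16 nM-100 μM. Activity read by AlphaScreen Protein-A detection after bead-mix stop; IC50 derived.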

[3] = target: High affinity nerve growth factor receptor (Homo sapiens, UniProt P04629); experiment: Inhibition of recombinant TrkA after 1 hr; summary of the method: as §3
[4] = test system: Mus musculus; experiment: Immunosuppressive activity in delayed-type hypersensitivity po dosed BALB/C mouse model assessed as inhibition of sheep RBC-induced foot-pad swelling administered qd for 5 days measured after 24 hrs last post dose; assay type: functional, organism-based
Summary of the method: (§4)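 Groups of five female BALB/c mice, 8-9 weeks old, primed iv with 5×10^6 SRBC in PBS. Compound in olive oil given orally daily for 5 days, from priming to challenge. Day 4: 3-4×10^8 SRBC into right hind footpad, PBS into left. Swelling difference read 24 h later; inhibition taken against untreated controls. Mean ± SEM, Dunnett test.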

[5] = target: Homeodomain-interacting protein kinase 1 (Homo sapiens, UniProt Q86Z02); experiment: Inhibition of recombinant HIPK1 after 1 hr; summary of the method: as §3
Sequence of Homeodomain-interacting protein kinase 1 (Q86Z02 whole entry): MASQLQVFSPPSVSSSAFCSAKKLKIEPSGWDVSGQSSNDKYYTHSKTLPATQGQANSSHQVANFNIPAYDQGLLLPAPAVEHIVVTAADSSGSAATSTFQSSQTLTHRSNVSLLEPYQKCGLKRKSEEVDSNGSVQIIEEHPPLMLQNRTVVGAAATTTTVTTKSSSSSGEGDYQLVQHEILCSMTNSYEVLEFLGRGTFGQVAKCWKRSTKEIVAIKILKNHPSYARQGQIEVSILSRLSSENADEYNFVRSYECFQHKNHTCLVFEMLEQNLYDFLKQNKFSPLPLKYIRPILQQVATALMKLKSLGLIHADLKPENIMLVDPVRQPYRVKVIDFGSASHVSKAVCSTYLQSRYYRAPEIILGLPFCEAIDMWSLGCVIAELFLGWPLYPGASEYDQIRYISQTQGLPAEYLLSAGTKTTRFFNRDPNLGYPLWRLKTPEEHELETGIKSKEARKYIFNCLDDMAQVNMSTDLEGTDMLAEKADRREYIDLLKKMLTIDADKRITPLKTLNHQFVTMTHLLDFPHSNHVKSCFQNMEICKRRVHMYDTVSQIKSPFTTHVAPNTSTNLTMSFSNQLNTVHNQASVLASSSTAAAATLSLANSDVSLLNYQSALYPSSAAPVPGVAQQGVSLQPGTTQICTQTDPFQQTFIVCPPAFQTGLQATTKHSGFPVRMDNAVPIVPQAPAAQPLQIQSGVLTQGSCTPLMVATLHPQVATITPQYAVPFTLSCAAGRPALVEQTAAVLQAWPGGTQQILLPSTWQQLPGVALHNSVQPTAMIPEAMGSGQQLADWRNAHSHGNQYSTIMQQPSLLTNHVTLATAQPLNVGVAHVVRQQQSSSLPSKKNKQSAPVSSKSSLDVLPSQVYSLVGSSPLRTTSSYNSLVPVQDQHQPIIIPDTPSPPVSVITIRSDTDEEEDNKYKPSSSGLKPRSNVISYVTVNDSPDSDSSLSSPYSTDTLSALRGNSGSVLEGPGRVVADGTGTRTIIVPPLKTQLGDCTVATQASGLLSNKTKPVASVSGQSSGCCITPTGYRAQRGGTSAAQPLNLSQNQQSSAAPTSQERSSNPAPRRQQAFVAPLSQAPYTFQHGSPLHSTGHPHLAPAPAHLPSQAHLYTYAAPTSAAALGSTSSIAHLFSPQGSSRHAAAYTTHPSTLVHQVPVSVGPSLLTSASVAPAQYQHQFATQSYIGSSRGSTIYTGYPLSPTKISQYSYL

[6] = Cytotoxicity in C57BL/6 mouse splenocytes assessed as reduction of cell viability at 90 uM after 48 hrs by MTT assay; assay type: cell-based; conditions: splenocyte
[7] = target: Tyrosine-protein kinase Yes (Homo sapiens, UniProt P07947); experiment: Inhibition of recombinant YES after 1 hr; summary of the method: as §3
Sequence of Tyrosine-protein kinase Yes (P07947 whole entry): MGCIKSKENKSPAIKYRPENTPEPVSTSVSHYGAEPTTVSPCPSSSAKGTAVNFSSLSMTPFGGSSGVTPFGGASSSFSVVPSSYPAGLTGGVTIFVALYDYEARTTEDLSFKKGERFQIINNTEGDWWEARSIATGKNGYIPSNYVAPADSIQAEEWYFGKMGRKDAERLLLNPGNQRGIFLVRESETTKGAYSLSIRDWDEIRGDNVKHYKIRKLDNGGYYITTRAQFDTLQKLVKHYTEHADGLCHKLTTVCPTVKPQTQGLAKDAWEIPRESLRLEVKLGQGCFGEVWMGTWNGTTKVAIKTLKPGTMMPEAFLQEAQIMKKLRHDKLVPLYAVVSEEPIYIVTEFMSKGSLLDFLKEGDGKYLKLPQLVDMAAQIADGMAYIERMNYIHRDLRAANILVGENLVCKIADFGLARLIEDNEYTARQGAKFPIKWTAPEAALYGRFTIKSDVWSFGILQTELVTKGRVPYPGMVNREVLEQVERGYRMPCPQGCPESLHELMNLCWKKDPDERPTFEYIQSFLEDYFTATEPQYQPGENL

[8] = target: T1, Tyrosine-protein kinase JAK3 (Homo sapiens, UniProt P52333); experiment: Inhibition of recombinant JAK3 after 1 hr; summary of the method: as §3
T1 sequence (P52333 whole entry): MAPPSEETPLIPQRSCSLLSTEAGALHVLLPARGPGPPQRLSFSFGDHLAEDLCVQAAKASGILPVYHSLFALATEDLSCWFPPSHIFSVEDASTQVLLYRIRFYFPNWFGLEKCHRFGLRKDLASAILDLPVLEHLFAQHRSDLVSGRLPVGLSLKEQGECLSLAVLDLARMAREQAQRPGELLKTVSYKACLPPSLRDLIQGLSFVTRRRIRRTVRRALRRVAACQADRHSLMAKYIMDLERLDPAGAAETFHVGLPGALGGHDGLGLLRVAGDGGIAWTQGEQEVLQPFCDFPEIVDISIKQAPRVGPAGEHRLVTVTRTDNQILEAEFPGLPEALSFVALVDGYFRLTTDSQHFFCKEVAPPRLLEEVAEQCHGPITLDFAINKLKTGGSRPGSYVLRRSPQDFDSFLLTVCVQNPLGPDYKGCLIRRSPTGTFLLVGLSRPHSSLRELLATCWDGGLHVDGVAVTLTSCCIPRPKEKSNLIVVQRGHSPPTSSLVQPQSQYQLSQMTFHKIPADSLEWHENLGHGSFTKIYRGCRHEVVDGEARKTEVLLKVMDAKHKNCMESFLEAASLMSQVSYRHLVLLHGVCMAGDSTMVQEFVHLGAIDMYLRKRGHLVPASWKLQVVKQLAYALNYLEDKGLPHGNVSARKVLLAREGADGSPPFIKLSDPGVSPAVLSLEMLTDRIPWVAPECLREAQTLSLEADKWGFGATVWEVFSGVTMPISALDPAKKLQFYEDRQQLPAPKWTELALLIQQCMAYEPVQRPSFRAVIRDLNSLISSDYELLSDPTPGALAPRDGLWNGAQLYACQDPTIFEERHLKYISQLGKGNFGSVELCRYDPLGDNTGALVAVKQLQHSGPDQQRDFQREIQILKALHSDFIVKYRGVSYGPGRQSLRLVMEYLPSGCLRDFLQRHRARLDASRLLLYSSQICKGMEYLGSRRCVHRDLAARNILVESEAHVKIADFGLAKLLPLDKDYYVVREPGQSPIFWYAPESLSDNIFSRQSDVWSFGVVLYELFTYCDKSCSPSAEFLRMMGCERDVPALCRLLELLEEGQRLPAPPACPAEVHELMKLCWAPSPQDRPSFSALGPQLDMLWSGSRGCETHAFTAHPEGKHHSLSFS

[9] = test system: Mus musculus; experiment: Immunosuppressive activity in delayed-type hypersensitivity BALB/C mouse model assessed as inhibition of sheep RBC-induced foot-pad swelling at 50 mg/kg, po qd for 5 days measured after 24 hrs last post dose; assay type: functional, organism-based; set-up: dose 50 mg/kg; summary of the method: as §4
[10] = target: Serine/threonine-protein kinase pim-1 (Homo sapiens, UniProt P11309); experiment: Inhibition of recombinant Pim1 after 1 hr; summary of the method: as §3
Sequence of Serine/threonine-protein kinase pim-1 (P11309 whole entry): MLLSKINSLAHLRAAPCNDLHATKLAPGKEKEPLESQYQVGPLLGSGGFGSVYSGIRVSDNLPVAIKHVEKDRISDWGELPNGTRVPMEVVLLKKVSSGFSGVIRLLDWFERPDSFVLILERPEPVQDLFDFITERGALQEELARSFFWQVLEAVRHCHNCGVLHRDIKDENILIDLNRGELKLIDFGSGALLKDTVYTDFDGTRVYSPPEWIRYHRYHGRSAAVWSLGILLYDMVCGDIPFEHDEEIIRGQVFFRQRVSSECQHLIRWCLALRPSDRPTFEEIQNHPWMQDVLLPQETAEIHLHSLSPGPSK

[11] = target: Tyrosine-protein kinase ABL1 (Homo sapiens, UniProt P00519); experiment: Inhibition of recombinant c-Abl after 1 hr; summary of the method: as §3
Sequence of Tyrosine-protein kinase ABL1 (P00519 whole entry): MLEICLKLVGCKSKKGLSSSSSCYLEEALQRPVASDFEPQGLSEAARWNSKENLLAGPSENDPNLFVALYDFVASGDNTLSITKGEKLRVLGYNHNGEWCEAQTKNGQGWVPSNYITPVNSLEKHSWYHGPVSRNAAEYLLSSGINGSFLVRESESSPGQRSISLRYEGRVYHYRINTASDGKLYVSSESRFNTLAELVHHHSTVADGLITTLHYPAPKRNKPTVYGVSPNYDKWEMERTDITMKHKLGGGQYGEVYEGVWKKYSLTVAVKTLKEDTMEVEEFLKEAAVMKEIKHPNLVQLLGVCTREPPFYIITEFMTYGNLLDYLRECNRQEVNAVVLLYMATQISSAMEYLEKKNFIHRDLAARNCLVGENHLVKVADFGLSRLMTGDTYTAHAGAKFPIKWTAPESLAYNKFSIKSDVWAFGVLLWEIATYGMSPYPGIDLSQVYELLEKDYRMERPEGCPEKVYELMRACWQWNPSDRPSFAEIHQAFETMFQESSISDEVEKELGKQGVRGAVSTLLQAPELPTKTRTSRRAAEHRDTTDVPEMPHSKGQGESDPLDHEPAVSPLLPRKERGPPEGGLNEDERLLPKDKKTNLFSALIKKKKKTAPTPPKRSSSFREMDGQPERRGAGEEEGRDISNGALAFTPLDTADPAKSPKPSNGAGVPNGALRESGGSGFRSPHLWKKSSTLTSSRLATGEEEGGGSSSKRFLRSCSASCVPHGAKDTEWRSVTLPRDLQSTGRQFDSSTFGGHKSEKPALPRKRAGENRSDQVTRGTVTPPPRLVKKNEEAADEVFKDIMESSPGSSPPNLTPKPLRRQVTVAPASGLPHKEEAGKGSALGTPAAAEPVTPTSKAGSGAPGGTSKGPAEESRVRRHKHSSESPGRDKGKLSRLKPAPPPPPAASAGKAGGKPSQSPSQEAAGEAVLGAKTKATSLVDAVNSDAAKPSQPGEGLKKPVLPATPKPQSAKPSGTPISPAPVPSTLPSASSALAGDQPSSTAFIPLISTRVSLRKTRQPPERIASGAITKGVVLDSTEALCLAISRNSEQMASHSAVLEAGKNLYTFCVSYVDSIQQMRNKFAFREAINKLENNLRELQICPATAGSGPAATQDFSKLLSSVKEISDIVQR

[12] = (§5) Immunosuppressive activity in C57BL/6 mouse splenocytes assessed as inhibition of concanavalin A-induced cell proliferation at 30 uM after 72 hrs by MTT assay; assay type: functional; conditions: C57BL/6, Splenocyte; summary of the method: as §2
[13] = (§6) Immunosuppressive activity in C57BL/6 mouse splenocytes assessed as inhibition of cell proliferation after 72 hrs by MTT assay; assay type: functional, cell-based; conditions: C57BL/6, Splenocyte; summary of the method: as §2
[14] = test system: Splenocyte; experiment: as §6; assay type: functional, cell-based; summary of the method: as §2
[15] = target: Vascular endothelial growth factor receptor 2 (Homo sapiens, UniProt P35968); experiment: Inhibition of recombinant KDR after 1 hr; summary of the method: as §3
Sequence of Vascular endothelial growth factor receptor 2 (P35968 whole entry): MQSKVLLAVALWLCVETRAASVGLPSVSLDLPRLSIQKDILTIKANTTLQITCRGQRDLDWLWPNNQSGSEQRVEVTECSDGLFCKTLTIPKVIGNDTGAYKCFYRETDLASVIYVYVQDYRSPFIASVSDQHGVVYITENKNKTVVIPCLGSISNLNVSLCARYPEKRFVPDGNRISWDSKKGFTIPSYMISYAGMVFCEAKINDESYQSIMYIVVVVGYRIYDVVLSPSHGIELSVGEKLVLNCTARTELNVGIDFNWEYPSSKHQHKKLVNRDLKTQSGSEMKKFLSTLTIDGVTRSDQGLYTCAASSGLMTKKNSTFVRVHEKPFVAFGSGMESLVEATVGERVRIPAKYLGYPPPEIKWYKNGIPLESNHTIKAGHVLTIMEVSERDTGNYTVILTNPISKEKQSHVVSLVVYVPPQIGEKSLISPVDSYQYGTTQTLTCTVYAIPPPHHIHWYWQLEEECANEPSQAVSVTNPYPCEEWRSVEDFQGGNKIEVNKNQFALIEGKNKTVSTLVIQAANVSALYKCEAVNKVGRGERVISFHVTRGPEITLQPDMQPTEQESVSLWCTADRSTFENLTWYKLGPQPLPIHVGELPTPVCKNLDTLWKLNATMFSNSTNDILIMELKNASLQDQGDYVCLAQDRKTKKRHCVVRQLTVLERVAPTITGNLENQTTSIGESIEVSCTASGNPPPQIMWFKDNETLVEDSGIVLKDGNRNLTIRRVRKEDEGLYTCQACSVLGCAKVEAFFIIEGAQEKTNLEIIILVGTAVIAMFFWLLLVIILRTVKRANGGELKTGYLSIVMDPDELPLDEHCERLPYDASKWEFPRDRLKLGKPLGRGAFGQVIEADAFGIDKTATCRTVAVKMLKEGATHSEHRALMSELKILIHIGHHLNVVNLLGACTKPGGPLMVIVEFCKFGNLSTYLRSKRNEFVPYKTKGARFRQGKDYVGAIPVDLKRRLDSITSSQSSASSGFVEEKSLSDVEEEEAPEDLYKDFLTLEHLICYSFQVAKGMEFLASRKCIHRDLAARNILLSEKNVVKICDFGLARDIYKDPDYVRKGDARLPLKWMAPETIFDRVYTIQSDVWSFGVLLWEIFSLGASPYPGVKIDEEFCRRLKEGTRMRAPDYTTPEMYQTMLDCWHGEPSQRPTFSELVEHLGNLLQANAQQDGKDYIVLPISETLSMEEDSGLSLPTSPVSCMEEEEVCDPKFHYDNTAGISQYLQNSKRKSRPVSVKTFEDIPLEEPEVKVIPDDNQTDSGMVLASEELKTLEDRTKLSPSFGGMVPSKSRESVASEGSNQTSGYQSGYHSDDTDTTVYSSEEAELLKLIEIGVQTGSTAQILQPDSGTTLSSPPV

[16] = test system: Mus musculus; experiment: Acute toxicity in BALB/C mouse at 50 to 120 mg/kg, po qd for 5 days; assay type: organism-based; set-up: dose 50-120 mg/kg, route oral; conditions: in vivo, 120 h
Summary of the method: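 Female BALB/C mice, 8-9 weeks old, groups of five. Dosed orally once daily for 5 days in olive oil, from priming to challenge, within a DTH study: primed iv with 5×10^6 SRBC, footpad challenge with SRBC on day 4. Acute toxicity judged by observation against untreated control mice over the 5-day treatment.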

[17] = target: Tyrosine-protein kinase JAK2 (Homo sapiens, UniProt O60674); experiment: Inhibition of recombinant JAK2 after 1 hr; summary of the method: as §3
[18] = target: T2, Aurora kinase A (Homo sapiens, UniProt O14965); experiment: Inhibition of recombinant aurora A after 1 hr; summary of the method: as §3
T2 sequence (O14965 whole entry): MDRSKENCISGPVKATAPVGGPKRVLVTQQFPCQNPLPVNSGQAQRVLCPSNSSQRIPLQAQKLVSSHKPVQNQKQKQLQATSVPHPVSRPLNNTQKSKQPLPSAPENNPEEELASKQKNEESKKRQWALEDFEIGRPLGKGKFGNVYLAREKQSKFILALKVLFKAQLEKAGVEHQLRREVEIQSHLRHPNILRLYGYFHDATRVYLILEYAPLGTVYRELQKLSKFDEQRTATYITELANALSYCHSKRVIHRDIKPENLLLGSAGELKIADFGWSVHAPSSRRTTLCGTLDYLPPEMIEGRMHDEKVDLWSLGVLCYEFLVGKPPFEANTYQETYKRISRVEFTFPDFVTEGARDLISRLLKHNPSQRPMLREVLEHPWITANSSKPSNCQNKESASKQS

[19] = test system: Splenocyte; experiment: as §5; assay type: functional; summary of the method: as §2
[20] = test system: Splenocyte; experiment: as §1; assay type: functional; summary of the method: as §2
[21] = test system: Mus musculus; experiment: Immunosuppressive activity in delayed-type hypersensitivity BALB/C mouse model assessed as inhibition of sheep RBC-induced foot-pad swelling at 50 to 120 mg/kg, po qd for 5 days measured after 24 hrs last post dose; assay type: functional; conditions: dose mg/kg 50-120; summary of the method: as §4

Compound: O=C(CCc1cn(Cc2ccc(Cl)cc2)c2ccccc12)Nc1ccc(C(F)(F)F)cc1
inhibition at 90 µM [1]: 18%

Compound: O=C(CCc1cn(Cc2ccc(Cl)cc2)c2ccccc12)Nc1ccc([N+](=O)[O-])cc1
IC50 [2]: > 100 µM
IC50 [3]: > 100 µM
inhibition [4]: Dose-dependent effect
IC50 [5]: > 100 µM
Activity [6]: Non-toxic
IC50 [7]: 38.1 µM
IC50 [8]: 34.2 µM
inhibition [9]: Active
IC50 [10]: > 100 µM
IC50 [11]: > 100 µM
inhibition at 30 µM [12]: 87%
IC50 [13]: 19.8 µM
inhibition [14]: Dose-dependent effect
IC50 [15]: 33.2 µM
Activity [16]: Non-toxic
inhibition at 90 µM [1]: 92%
IC50 [17]: 107 µM
IC50 [18]: > 100 µM

Compound: O=C(CCc1cn(Cc2ccc(Cl)cc2)c2ccccc12)Nc1ccnc2ccccc12
inhibition at 30 µM [12]: 20%
inhibition at 90 µM [1]: 37%

Compound: Nc1ccc(NC(=O)CCc2cn(Cc3ccc(Cl)cc3)c3ccccc23)cc1
inhibition [19]: inactive
inhibition [20]: inactive

Compound: O=C(CCc1cn(Cc2ccc(Cl)cc2)c2ccccc12)Nc1cccc2ncccc12
inhibition [19]: inactive
inhibition [20]: inactive

Compound: O=C(CCc1cn(Cc2ccc(Cl)cc2)c2ccccc12)Nc1ccc2ncccc2c1
inhibition [19]: inactive
inhibition at 90 µM [1]: 86%

Compound: O=C(CCc1cn(Cc2ccc(Cl)cc2)c2ccccc12)Nc1ccccc1
inhibition [19]: inactive
inhibition [20]: inactive

Compound: O=C(CCc1cn(Cc2ccc(Cl)cc2)c2ccccc12)Nc1cccnc1
inhibition at 30 µM [12]: 28%
inhibition at 90 µM [1]: 40%

Compound: N#Cc1ccc(NC(=O)CCc2cn(Cc3ccc(Cl)cc3)c3ccccc23)cc1
inhibition at 30 µM [12]: 30%
inhibition at 90 µM [1]: 78%

Compound: O=C(CCc1cn(Cc2ccc(Cl)cc2)c2ccccc12)Nc1cccc2cnccc12
inhibition [19]: inactive
inhibition at 90 µM [1]: 17%

IC50 [2]: > 100 µM
IC50 [3]: > 100 µM
IC50 [5]: > 100 µM
IC50 [7]: 30 µM
IC50 [8]: 52 µM
IC50 [10]: > 100 µM
IC50 [11]: > 100 µM
IC50 [15]: 26 µM
IC50 [17]: 134 µM
IC50 [18]: > 100 µM
Compound: O=C(CCc1cn(Cc2ccc(Cl)cc2)c2ccccc12)Nc1ccncc1
inhibition at 30 µM [12]: 19%
IC50 [13]: 17 µM
inhibition (INH) [21]: 69%
inhibition at 90 µM [1]: 87%

Compound: O=C(CCc1cn(Cc2ccc(Cl)cc2)c2ccccc12)Nc1ccccn1
inhibition [19]: inactive
inhibition at 90 µM [1]: 26%
